The values that follow come from ChEMBL document CHEMBL1135437, “Novel, non-acylguanidine-type Na(+)/H(+) exchanger inhibitors: synthesis and pharmacology of 5-tetrahydroquinolinylidene aminoguanidine derivatives” (J Med Chem, 2002).

Assay [1] is described as follows: in vitro inhibition against NHE to inhibit the acid induced swelling in human platelets by 50%. The format is functional. A digest of the protocol:
(§1)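 Platelet-rich plasma from forearm-vein blood of normal adult men, adjusted to 10 × 10^4/µL. Compound in DMSO added 3 min before sodium propionate buffer (135 mM, pH 6.7, 37 °C), final DMSO 1%. Light transmission at 550 nm recorded; maximum upstroke velocity in the first minute used. 100% inhibition defined by vehicle vs HOE-642 (10^-5 M). IC50 = 50% inhibition of swelling; triplicate experiments.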

Assay [2] relates to Rattus norvegicus. Briefly: In vivo inhibitory effect on the myocardial infarct size of ischemia-reperfusion injury model of rat. Administered intravenously 5 min before occlusion. The class given is functional, Myocardium. A digest of the protocol: (§2)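 Male Wistar rats (11–12 weeks), anesthetized; left coronary artery occluded 1 h, then reperfused 24 h. Dose 0.1 or 0.3 mg/kg iv, 5 min before occlusion. Area at risk stained with 1% Evans blue; six left-ventricle slices stained with 1% TTC, 37 °C, 10 min. Infarct size expressed as % of area at risk by weight. n = 5–7.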

Assay [3] deals with Rattus norvegicus. As to the kind of experiment: In vivo inhibitory effect on the Myocardial Infarct size of Ischemia-Reperfusion Injury model of rat. Administered intravenously […]. The format is functional, Myocardium. The following applies: in the assay text read “5 min before” for “2 hr before”.
The subject of assay [4] is Rattus norvegicus. As to the kind of experiment: In vivo inhibitory effect on the Myocardial Infarct size of Ischemia-Reperfusion Injury model of rat. Administered intravenously 5 min before occlusion. The format is functional, Myocardium. Summed up:
as §2

A short description of assay [5]: In vitro inhibition of acid induced swelling in rat platelets by 50% as a measure of NHE inhibition. The class given is functional. A digest of the protocol:
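Platelet-rich plasma from male Wistar rats (13–15 weeks), diluted in saline to 40 × 10^4/µL. Compound in DMSO added 3 min before sodium propionate buffer (135 mM, pH 6.7, 37 °C), final DMSO 1%. Swelling read as the change in 550 nm light transmission 1 min later, corrected with platelet-poor plasma. 100% inhibition defined by vehicle vs HOE-642 (10^-5 M). IC50 from triplicate experiments.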

For assay [6], the system named is Rattus norvegicus. As to the kind of experiment: In vivo inhibitory effect on the myocardial infarct size of ischemia-reperfusion injury model of rat administered intravenously 5 min before occlusion. The class given is functional, Myocardium. A digest of the protocol: as §2
Assay [7] in a line: In vitro inhibition against Na+/H+ exchanger(NHE) by measuring its ability to inhibit the acid induced swelling in human platelets by 50%. The format is functional. Summed up:
as §1

Structures are written as SMILES.

`CS(=O)(=O)O.CS(=O)(=O)O.Cc1ccnc2c1/C(=N/N=C(N)N)C[C@H](c1ccccc1Cl)C2`: it took 9 nM to reach half-maximal inhibition in assay [1] (IC50). Besides, the Inhibition in the assay with Rattus norvegicus [2] worked out at 44%.

`CS(=O)(=O)O.CS(=O)(=O)O.Cc1ccc(F)cc1[C@H]1C/C(=N\N=C(N)N)c2c(C)ccnc2C1` came in with a half-maximal inhibitory concentration (IC50) in assay [1] of 13 nM. This compound also registered an Inhibition with Rattus norvegicus [3] of 33%.

In assay [1], `CS(=O)(=O)O.CS(=O)(=O)O.Cc1ccnc2c1/C(=N/N=C(N)N)C[C@H](c1cc(Cl)sc1Cl)C2` showed a half-maximal inhibitory concentration (IC50) of 7 nM. In addition, in the assay on Rattus norvegicus [4], the Inhibition amounted to 43%.

On to `Cc1ccnc2c1/C(=N/N=C(N)N)CC(c1ccccn1)C2.Cl.Cl` (stereo unspecified), for which the Inhibition in assay [5] amounted to 23%.

Compound `Cc1ccnc2c1/C(=N/N=C(N)N)CC(c1c(Cl)cccc1Cl)C2.Cl.Cl` (stereo unspecified) yielded an Inhibition in assay [5] of 23%.

In the case of `Cc1ccnc2c1/C(=N/N=C(N)N)CC(c1ccncc1)C2.Cl.Cl` (stereo unspecified), the Inhibition in assay [5] was 25%.

With `CC(C)c1ccc(C(=O)N=C(N)N)cc1S(C)(=O)=O` [CARIPORIDE], the Inhibition with Rattus norvegicus [6] worked out at 28%. For the same compound, the half-inhibitory concentration (IC50) in assay [7] came to 210 nM.
